In ChEMBL document CHEMBL4513216, “Probing the Open Global Health Chemical Diversity Library for Multistage-Active Starting Points for Next-Generation Antimalarials” (ACS Infect Dis, 2020) one finds cytotoxicity data, which are given here for 72 compounds.

The series is described as follows: Toxicity liver stage against HepG2, at 10uM. It is filed as cell-based. The conditions noted are these: human, HepG2-A16-CD81EGFP cells; read-out: INHIBITION
More on the design: test concentration 10 uM, cell line HepG2-A16-CD81EGFP. The method, boiled down:
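Uninfected HepG2-A16-CD81EGFP cells, 3 × 10^3 per well, 1536-well, plated on prespotted compound at 10 μM final, parasite-free screening media added to match infected plates; puromycin 10 μM positive, DMSO 0.5% negative; run in parallel with 48 h PbLuc assay at 37 °C, 5% CO2; viability by CellTiter-Glo luminescence, normalized to controls.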
As for `CN1CCN([C@@H]2CCN(Cc3cccc(-n4cccn4)c3)C[C@H]2O)CC1`, the cytotoxicity at 10 µM worked out at 8.42%.
With `Cn1nnc2c1CCN(Cc1ccncc1)C2COCc1ccccc1` (configuration not stated), the cytotoxicity at 10 µM was -134%.
For the compound `CCOc1ncccc1NC(=O)NCC(C)O` (configuration not stated), the cytotoxicity at 10 µM is -5.68%.
In the case of `CC1(C)CN(CC(=O)NCc2ccccc2F)C[C@]1(C)O`, the cytotoxicity at 10 µM is -1.84%.
For the compound `O=C(c1ncccn1)N1CC[C@H]2OCC[C@@]2(COc2ccccn2)C1`, the cytotoxicity at 10 µM is -146%.
With `O=C(c1ccncc1)N1CCC(c2nc(O)cc(-c3ccncc3)n2)C1` (configuration not stated), the cytotoxicity at 10 µM worked out at 0.873%.
In the case of `Cc1ccc2c(C)c(C(=O)NCCc3csc(N)n3)oc2c1`, the cytotoxicity at 10 µM is -8.79%.
Consider `CN1CC2(CCN(c3nc(N)nc4c3CCNC4)CC2)OC1=O`, for which the cytotoxicity at 10 µM was -5.66%.
`CSC1(CNC(=O)c2ccn(-c3ccccc3F)n2)CCOCC1`: the cytotoxicity at 10 µM is 0.243%.
The same measure for `O=C(c1ccccc1F)N1CCN(c2ccc(-n3cccn3)nn2)CC1`: -18.3%; for `Cn1c(CN2CCCC2)nnc1C1CCCN(C(=O)N2CCOCC2)C1` (configuration not stated): -0.193%.
Regarding `CC(C)c1nnc2n1CCN(C(=O)c1cccc(OCC(N)=O)c1)C2`, the cytotoxicity at 10 µM was -4.38%.
For `Cc1nn(-c2ccccc2)cc1C(=O)N1CCCC(n2ccnc2C)C1` (configuration not stated), the cytotoxicity at 10 µM was -3.11%.
The same measure for `COCCN(C)CC1CCCN1S(=O)(=O)c1cc(C)oc1C` (configuration not stated): 0.729%; for `Cc1cnn(CC2CCCCN2C(=O)c2ccc3[nH]nnc3c2)c1` (configuration not stated): 4.19%; for `Cc1ccc(CS(=O)(=O)N2CC[C@H]3[C@H]2CC(=O)N3C)cc1`: -7.33%.
Regarding `CC(C(=O)N1CCc2ccccc2C1)N(C)Cc1cscn1` (configuration not stated), the cytotoxicity at 10 µM was -1.6%.
For the compound `CC(C)OCC(=O)N1CCC(c2ncncc2-c2ccnc(N)c2)C1` (configuration not stated), the cytotoxicity at 10 µM was -2.44%.
For `Cc1[nH]c2cc(C3CCN(C(=O)c4ccccn4)CC3)nn2c(=O)c1C`, the cytotoxicity at 10 µM was determined as 0.636%.
The same measure for `CC(=O)NCC1CCN(c2ccnc3ccc(Br)cc23)CC1`: 14.2%; for `Cc1ccc(NC(=O)N(C)C)c(C(=O)OCC(=O)NC(C)C(C)C)c1` (configuration not stated): -14.9%.
Regarding `COc1ccc(CNC(=O)Nc2ccc(N3CCCC3)nc2)cc1O`, the cytotoxicity at 10 µM is -18.1%.
Consider `O=C(Nc1nc2c(s1)CN(S(=O)(=O)C1CC1)CC2)c1c(F)cccc1F`, for which the cytotoxicity at 10 µM is -14.1%.
Turning to `CCNC(=O)c1cc(OC)c2cc(F)cc(C)c2n1`, the cytotoxicity at 10 µM was -3.42%.
The same measure for `COc1cccc(S(=O)(=O)N2CCC(O)(CN(C)C)C2)c1` (configuration not stated): 3.85%; for `CCCn1nnnc1CN(CC)CC1COc2ccccc2O1` (configuration not stated): 13.3%.
In the case of `Cc1cc(C)nc(N2CCC(c3noc(C)n3)CC2)n1` it was -9.08%; in that of `CC(C)c1nc2c(n1C)CCN(CC(=O)Nc1ccncc1)C2`, 0.698%; in that of `COc1c(C)cnc(CN2CCCCC2CCN2CCOCC2)c1C` (configuration not stated), -4.27%.
On to `O=C(c1ncccc1O)N1CCc2c(ncnc2N2CCOCC2)C1`, for which the cytotoxicity at 10 µM was -3.99%.
With `O=C1CCCN1Cc1ncn2c1CN(Cc1cccs1)CCC2`, the cytotoxicity at 10 µM was -84.1%.
With `CCOCC(=O)NCCC(O)c1ccoc1` (configuration not stated), the cytotoxicity at 10 µM was -4.59%.
For `C1CCN(CCN2CCCCC2C2OCCO2)CC1` (configuration not stated), the cytotoxicity at 10 µM was determined as 3.19%.
On to `Cc1c(F)cc(C(=O)O)cc1S(=O)(=O)Nc1ccc(F)c(C#N)c1`, for which the cytotoxicity at 10 µM was -6.02%.
Turning to `O=C(C1CN(CC2CCOCC2)CC12CCOCC2)N1CCCC1` (configuration not stated), the cytotoxicity at 10 µM was found to be 6.65%.
Regarding `O=C(C1CCCC1)N1CCn2c(nnc2C2CCCNC2)C1` (configuration not stated), the cytotoxicity at 10 µM was determined as 1.19%.
With `CCc1nnc(NC(=O)Cc2c(C)nc(C)[nH]c2=O)s1`, the cytotoxicity at 10 µM is -14.4%.
As to `CC(C)n1ccnc1C1CCN(C(=O)c2cc[nH]n2)CC1`, the cytotoxicity at 10 µM is -3.28%.
The same measure for `C[C@@H]1C[C@H]2CN(C(=O)C3=CCCC3)C[C@H]2O1`: 0.199%; for `CCN1C(=O)CCC12CCC(NC(=O)c1cc(C)on1)CC2` (configuration not stated): -0.0663%; for `Cc1cnc(C)c(N2CCCC(CC3CC3)(C(=O)O)C2)n1` (configuration not stated): -6.09%.
Turning to `Cn1nc(Cl)cc1C(=O)N1CCC(C(=O)c2nc3ccccc3s2)CC1`, the cytotoxicity at 10 µM came out at 3.34%.
With `COCCN(CCOC)C(=O)c1cccc(Cn2nc(C)cc2C)c1`, the cytotoxicity at 10 µM was -8.22%.
Turning to `CC(O)CNc1nc(-c2cccnc2)nc2c1CCC2` (configuration not stated), the cytotoxicity at 10 µM amounted to 9.8%.
On to `O=C(c1ccccc1OC1CCCC1)N1CCCC(n2cncn2)C1` (configuration not stated), for which the cytotoxicity at 10 µM was -0.0581%.
Consider `CCc1cc(N[C@@H]2C[C@@H]3CC[C@H]2C3)n2nccc2n1`, for which the cytotoxicity at 10 µM is -2.24%.
In the case of `Cc1cc2nc(SCC(=O)N3CCOCC3)n(CCC(C)C)c(=O)c2[nH]1` it was 10.8%; in that of `Cc1cc2cccc(NC(=O)N3CCC(N(C)C)C3)c2o1` (configuration not stated), 1.97%; in that of `O=C(Cn1ccc2ccccc21)Nc1cc(N2CCOCC2)ncn1`, -14%.
With `O=S(=O)(NCCc1c[nH]c2cc(F)ccc12)C1CCOC1` (configuration not stated), the cytotoxicity at 10 µM is 8.57%.
`COc1c(C)cnc(CN2CCOC(Cn3nc(C)cc3C)C2)c1C` (configuration not stated): the cytotoxicity at 10 µM turned out to be 3.66%.
`Cn1cc(CC2CCN(C(=O)NCc3csc(C4CC4)n3)C2)cn1` (configuration not stated): the cytotoxicity at 10 µM was 5.22%.
Take `Cc1cnn(C2(C(=O)O)CCN(c3ccncc3F)CC2)c1`: the cytotoxicity at 10 µM was -1.94%.
Regarding `CSC(C)(C)CNC(=O)NC1CCN(CC=C(C)C)CC1`, the cytotoxicity at 10 µM was -6.45%.
Regarding `CC(C)COC(C)C(=O)NCCNS(C)(=O)=O` (configuration not stated), the cytotoxicity at 10 µM was -5.26%.
On to `CNC(=O)CN1CCC(NC(=O)N(C)Cc2c(C)noc2C)CC1`, for which the cytotoxicity at 10 µM was 2.1%.
Turning to `CSCC(=O)NS(=O)(=O)c1ccc(C#N)c(C(F)(F)F)c1`, the cytotoxicity at 10 µM came to 17.2%.
Turning to `Cc1ccc(C2CCCN(S(C)(=O)=O)C2)nc1` (configuration not stated), the cytotoxicity at 10 µM is 2.32%.
As to `c1ccc(CN2CCc3c(COCc4ccncc4)cncc3C2)nc1`, the cytotoxicity at 10 µM turned out to be 6.53%.
Regarding `CC(CNC(=O)NCc1ccsc1)CC1(C)OCCO1` (configuration not stated), the cytotoxicity at 10 µM was found to be 1.24%.
Regarding `Cc1cnn(C2CN(Cc3nnc(C4CC4)o3)C2)c1`, the cytotoxicity at 10 µM is -6.49%.
Take `COc1ccc(OC)c(CNCCc2cc(F)cc3c2OCOC3)c1`: the cytotoxicity at 10 µM is -8.08%.
Turning to `COCCc1noc(CN(C)C(=O)C(C)N2CCc3ccccc3C2)n1` (configuration not stated), the cytotoxicity at 10 µM is -0.262%.
Take `CC(C)NC(=O)CCCn1cnc2ccccc2c1=O`: the cytotoxicity at 10 µM was determined as 15.2%.
For `Cc1cccc(CN2CCC3(CC2)COC(COCC2CC2)C3)n1` (configuration not stated), the cytotoxicity at 10 µM was -108%.
The same measure for `O=C(NC1CCCCC1)N1CCCC1c1nnc2n1CCNC2` (configuration not stated): 14.4%; for `Cn1c(=O)oc2ccc(Nc3ncc(C#N)cc3Cl)cc21`: -1.21%.
As for `Cc1nnc(C(C)N(C)Cc2c(C)nn(-c3ccccc3)c2C)o1` (configuration not stated), the cytotoxicity at 10 µM was -4.73%.
Take `CC(C)(C)c1nnc(CN2CCN(C(=O)CC3CCCCC3)CC2)o1`: the cytotoxicity at 10 µM amounted to 15.3%.
Regarding `Cc1nc(C)c(CCNc2ccc(S(N)(=O)=O)cc2C#N)s1`, the cytotoxicity at 10 µM is -62.2%.
Regarding `O=C(O)c1cccnc1CN1CCCC1CCc1ccccc1` (configuration not stated), the cytotoxicity at 10 µM amounted to 10.9%.
As to `CCCN(C)C(=O)c1cc(S(=O)(=O)NCC)ccc1C`, the cytotoxicity at 10 µM is -0.403%.
